In ChEMBL document CHEMBL2331324, “Synthesis and biological evaluation of guanidino analogues of roscovitine” (Eur J Med Chem, 2013):

How the values were obtained:
[1] = biological target: Serine/threonine-protein kinase pim-1 (Homo sapiens) (UniProt P11309); assay: Inhibition of recombinant PIM1 (unknown origin) assessed as residual activity using [gamma-33P]ATP as substrate at 1 uM
In short: (§1)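 Selectivity panel run under previously published conditions. Screened at 1 μM in duplicate. Reactions started with [γ-33P]ATP (800 cpm/pmol) at 5, 20 or 50 μM, chosen to be at or below each enzyme's ATP Km. Stopped with phosphoric acid, spotted onto P81 filters. Result expressed as residual kinase activity.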

[2] = biological target: Serine/threonine-protein kinase PAK 6 (Homo sapiens) (UniProt Q9NQU5); assay: Inhibition of recombinant PAK6 (unknown origin) assessed as residual activity using [gamma-33P]ATP as substrate at 1 uM; in short: as §1
[3] = biological target: Mitogen-activated protein kinase 11 (Homo sapiens) (UniProt Q15759); assay: Inhibition of recombinant p38 MAPKbeta (unknown origin) assessed as residual activity using [gamma-33P]ATP as substrate at 1 uM
In short: (§2)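 Kinase panel screen with each compound at 1 µM, in duplicate. Reactions were started with [γ-33P]ATP (800 cpm/pmol) at 5, 20 or 50 µM, chosen per enzyme to be at or below its ATP Km. Reactions were stopped with phosphoric acid and spotted onto P81 filters. Results are given as residual kinase activity.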

[4] = biological target: Serine/threonine-protein kinase OSR1 (Homo sapiens) (UniProt O95747); assay: Inhibition of recombinant OSR1 (unknown origin) assessed as residual activity using [gamma-33P]ATP as substrate at 1 uM; in short: as §1
Serine/threonine-protein kinase OSR1 (Homo sapiens), sequence (O95747 2-527 limits assumed): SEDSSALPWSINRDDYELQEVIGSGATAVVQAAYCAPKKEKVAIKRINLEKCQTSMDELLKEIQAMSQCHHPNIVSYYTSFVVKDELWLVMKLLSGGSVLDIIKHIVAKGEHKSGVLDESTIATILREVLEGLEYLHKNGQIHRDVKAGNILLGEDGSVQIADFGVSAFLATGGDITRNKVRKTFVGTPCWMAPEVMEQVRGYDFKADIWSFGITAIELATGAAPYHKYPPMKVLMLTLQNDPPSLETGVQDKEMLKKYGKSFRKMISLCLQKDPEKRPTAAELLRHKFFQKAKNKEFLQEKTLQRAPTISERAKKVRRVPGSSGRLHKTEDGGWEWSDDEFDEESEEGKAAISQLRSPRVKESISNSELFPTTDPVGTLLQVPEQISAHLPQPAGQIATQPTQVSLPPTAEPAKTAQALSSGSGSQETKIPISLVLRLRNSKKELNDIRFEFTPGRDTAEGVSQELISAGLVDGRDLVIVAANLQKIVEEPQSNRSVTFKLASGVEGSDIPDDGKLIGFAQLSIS

[5] = biological target: NUAK family SNF1-like kinase 1 (Homo sapiens) (UniProt O60285); assay: Inhibition of recombinant NUAK1 (unknown origin) assessed as residual activity using [gamma-33P]ATP as substrate at 1 uM; in short: as §1
[6] = biological target: Serine/threonine-protein kinase Nek2 (Homo sapiens) (UniProt P51955); assay: Inhibition of recombinant NEK2a (unknown origin) assessed as residual activity using [gamma-33P]ATP as substrate at 1 uM; in short: as §1
[7] = biological target: Serine/threonine-protein kinase 3 (Homo sapiens) (UniProt Q13188); assay: Inhibition of recombinant MST2 (unknown origin) assessed as residual activity using [gamma-33P]ATP as substrate at 1 uM; in short: as §1
Serine/threonine-protein kinase 3 (Homo sapiens), sequence (Q13188 whole entry): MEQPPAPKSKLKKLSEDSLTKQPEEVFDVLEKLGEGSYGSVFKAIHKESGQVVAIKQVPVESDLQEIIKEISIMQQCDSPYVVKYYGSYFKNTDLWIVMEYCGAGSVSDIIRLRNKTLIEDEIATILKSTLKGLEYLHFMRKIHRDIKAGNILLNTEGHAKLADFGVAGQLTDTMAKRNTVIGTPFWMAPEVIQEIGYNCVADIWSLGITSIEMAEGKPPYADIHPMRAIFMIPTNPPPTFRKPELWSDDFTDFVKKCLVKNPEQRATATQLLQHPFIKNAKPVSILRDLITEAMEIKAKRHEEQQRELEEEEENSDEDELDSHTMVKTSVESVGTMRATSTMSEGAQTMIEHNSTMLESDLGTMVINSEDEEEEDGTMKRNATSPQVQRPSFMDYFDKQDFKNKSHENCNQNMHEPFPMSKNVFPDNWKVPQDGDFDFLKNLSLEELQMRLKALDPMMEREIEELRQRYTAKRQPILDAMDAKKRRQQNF

[8] = biological target: MAP kinase-interacting serine/threonine-protein kinase 2 (Homo sapiens) (UniProt Q9HBH9); assay: Inhibition of recombinant MNK2 (unknown origin) assessed as residual activity using [gamma-33P]ATP as substrate at 1 uM; in short: as §1
[9] = biological target: Mitogen-activated protein kinase kinase kinase 11 (Homo sapiens) (UniProt Q16584); assay: Inhibition of recombinant MLK3 (unknown origin) assessed as residual activity using [gamma-33P]ATP as substrate at 1 uM; in short: as §1
[10] = biological target: MAP/microtubule affinity-regulating kinase 4 (Homo sapiens) (UniProt Q96L34); assay: Inhibition of recombinant MARK4 (unknown origin) assessed as residual activity using [gamma-33P]ATP as substrate at 1 uM; in short: as §1
[11] = biological target: Serine/threonine-protein kinase MARK1 (Homo sapiens) (UniProt Q9P0L2); assay: Inhibition of recombinant MARK1 (unknown origin) assessed as residual activity using [gamma-33P]ATP as substrate at 1 uM; in short: as §1
[12] = biological target: Tyrosine-protein kinase JAK2 (Homo sapiens) (UniProt O60674); assay: Inhibition of recombinant JAK2 (unknown origin) assessed as residual activity using [gamma-33P]ATP as substrate at 1 uM
In short: (§3)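 Recombinant kinase panel screened at 1 µM in duplicate. Reactions started with [γ-33P]ATP (800 cpm/pmol) at 5, 20 or 50 µM, chosen to sit at or below each enzyme's ATP Km. Stopped with phosphoric acid and spotted onto P81 filters. Result given as residual kinase activity.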

[13] = biological target: Interleukin-1 receptor-associated kinase 4 (Homo sapiens) (UniProt Q9NWZ3); assay: Inhibition of recombinant IRAK4 (unknown origin) assessed as residual activity using [gamma-33P]ATP as substrate at 1 uM; in short: as §3
Interleukin-1 receptor-associated kinase 4 (Homo sapiens), sequence (Q9NWZ3 whole entry): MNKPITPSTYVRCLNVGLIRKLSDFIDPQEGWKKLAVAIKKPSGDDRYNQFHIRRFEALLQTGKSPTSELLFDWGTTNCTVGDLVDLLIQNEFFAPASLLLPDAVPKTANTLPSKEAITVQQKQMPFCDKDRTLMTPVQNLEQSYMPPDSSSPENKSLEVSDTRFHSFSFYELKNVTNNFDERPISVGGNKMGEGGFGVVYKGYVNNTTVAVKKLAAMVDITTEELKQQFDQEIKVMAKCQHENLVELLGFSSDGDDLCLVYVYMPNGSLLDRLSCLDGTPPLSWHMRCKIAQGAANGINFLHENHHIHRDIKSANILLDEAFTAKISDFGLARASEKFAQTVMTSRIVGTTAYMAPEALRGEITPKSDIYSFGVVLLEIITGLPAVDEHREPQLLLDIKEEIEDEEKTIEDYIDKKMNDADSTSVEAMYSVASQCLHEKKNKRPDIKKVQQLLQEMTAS

[14] = biological target: Homeodomain-interacting protein kinase 3 (Homo sapiens) (UniProt Q9H422); assay: Inhibition of recombinant HIPK3 (unknown origin) assessed as residual activity using [gamma-33P]ATP as substrate at 1 uM; in short: as §3
Homeodomain-interacting protein kinase 3 (Homo sapiens), sequence (Q9H422 whole entry, looked up): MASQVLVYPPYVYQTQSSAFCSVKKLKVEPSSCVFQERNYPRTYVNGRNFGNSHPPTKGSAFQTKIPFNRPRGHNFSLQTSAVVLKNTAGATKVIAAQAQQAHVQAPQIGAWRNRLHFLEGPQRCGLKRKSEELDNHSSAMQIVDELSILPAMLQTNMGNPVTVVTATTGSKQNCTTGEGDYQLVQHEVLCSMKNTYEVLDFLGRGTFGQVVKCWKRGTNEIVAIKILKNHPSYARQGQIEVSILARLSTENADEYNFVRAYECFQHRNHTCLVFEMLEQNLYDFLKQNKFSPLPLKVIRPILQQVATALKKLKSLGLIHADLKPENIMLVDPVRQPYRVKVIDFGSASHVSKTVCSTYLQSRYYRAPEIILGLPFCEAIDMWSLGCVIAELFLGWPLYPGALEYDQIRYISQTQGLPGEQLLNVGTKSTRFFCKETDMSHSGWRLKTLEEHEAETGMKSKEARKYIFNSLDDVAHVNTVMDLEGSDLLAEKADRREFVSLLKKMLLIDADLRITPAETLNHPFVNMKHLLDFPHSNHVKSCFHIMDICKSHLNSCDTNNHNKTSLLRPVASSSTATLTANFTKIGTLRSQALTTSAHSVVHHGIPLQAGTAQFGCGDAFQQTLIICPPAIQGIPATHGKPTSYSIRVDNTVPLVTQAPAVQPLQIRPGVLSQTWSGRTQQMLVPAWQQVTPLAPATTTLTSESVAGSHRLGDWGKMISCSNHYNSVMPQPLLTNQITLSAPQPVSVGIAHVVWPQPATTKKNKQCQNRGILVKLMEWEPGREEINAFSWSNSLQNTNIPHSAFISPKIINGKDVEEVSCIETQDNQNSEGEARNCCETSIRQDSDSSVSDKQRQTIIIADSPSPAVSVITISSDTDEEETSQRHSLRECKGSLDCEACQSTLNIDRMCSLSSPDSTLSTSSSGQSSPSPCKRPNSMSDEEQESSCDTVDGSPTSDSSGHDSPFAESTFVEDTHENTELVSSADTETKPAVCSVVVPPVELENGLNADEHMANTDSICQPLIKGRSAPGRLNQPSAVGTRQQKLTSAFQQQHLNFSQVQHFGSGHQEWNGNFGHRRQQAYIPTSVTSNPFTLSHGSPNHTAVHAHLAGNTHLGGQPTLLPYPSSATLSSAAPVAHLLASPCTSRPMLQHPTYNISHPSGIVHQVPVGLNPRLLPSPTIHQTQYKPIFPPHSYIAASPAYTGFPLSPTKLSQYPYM

[15] = biological target: Receptor tyrosine-protein kinase erbB-4 (Homo sapiens) (UniProt Q15303); assay: Inhibition of recombinant HER4 (unknown origin) assessed as residual activity using [gamma-33P]ATP as substrate at 1 uM; in short: as §3
[16] = biological target: Glycogen synthase kinase-3 beta (Homo sapiens) (UniProt P49841); assay: Inhibition of recombinant GSK3b (unknown origin) assessed as residual activity using [gamma-33P]ATP as substrate at 1 uM; in short: as §3
[17] = biological target: Ephrin type-B receptor 4 (Homo sapiens) (UniProt P54760); assay: Inhibition of recombinant EPH-B4 (unknown origin) assessed as residual activity using [gamma-33P]ATP as substrate at 1 uM; in short: as §3
Ephrin type-B receptor 4 (Homo sapiens), sequence (P54760 whole entry): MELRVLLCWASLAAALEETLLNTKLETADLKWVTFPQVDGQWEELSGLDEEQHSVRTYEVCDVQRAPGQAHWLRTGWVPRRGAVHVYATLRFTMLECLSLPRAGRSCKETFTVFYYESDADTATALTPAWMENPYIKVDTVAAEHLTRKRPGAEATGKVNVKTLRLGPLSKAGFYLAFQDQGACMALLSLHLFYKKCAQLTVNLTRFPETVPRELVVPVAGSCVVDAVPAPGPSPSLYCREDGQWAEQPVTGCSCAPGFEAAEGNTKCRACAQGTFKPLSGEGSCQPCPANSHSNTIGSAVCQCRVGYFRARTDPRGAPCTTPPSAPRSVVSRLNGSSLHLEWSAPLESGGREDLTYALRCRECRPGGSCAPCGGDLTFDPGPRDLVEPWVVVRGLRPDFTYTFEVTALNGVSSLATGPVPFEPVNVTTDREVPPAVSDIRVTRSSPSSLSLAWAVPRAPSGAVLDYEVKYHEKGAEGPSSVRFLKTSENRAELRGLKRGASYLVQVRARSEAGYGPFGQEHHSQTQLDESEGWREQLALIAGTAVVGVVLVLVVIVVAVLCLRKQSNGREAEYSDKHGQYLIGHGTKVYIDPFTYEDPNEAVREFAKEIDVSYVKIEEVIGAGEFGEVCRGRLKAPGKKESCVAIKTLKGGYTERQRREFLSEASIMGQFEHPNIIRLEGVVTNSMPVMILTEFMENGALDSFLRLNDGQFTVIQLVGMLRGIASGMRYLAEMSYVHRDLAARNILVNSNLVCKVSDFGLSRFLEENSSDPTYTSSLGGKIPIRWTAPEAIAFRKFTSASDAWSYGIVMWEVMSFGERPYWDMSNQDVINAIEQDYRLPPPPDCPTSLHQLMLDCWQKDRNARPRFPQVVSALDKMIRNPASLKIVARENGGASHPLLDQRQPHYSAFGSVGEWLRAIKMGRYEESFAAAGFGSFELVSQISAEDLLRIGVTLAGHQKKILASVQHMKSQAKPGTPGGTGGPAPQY

[18] = biological target: Ephrin type-B receptor 2 (Homo sapiens) (UniProt P29323); assay: Inhibition of recombinant EPH-B2 (unknown origin) assessed as residual activity using [gamma-33P]ATP as substrate at 1 uM; in short: as §3
[19] = biological target: Tyrosine-protein kinase Yes (Homo sapiens) (UniProt P07947); assay: Inhibition of recombinant YES1 (unknown origin) assessed as residual activity using [gamma-33P]ATP as substrate at 1 uM; in short: as §2
Tyrosine-protein kinase Yes (Homo sapiens), sequence (P07947 2-543 limits assumed): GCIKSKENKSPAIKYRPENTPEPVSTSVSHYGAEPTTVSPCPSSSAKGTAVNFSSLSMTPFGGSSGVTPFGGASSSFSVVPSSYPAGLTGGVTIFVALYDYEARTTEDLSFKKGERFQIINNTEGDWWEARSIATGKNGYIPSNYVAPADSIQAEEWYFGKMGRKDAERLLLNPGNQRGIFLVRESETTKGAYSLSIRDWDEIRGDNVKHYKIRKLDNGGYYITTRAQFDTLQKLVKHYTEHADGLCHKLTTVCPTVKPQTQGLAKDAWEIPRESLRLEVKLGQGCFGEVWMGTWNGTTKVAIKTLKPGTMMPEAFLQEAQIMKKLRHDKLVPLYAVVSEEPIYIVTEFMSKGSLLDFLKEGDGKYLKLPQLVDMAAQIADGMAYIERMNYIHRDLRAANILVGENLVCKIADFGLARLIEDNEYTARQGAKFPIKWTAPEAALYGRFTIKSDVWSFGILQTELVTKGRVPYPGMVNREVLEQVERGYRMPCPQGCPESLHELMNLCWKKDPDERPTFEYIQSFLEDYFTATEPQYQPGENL

[20] = biological target: Dual specificity protein kinase TTK (Homo sapiens) (UniProt P33981); assay: Inhibition of recombinant TTK (unknown origin) assessed as residual activity using [gamma-33P]ATP as substrate at 1 uM; in short: as §2
Dual specificity protein kinase TTK (Homo sapiens), sequence (P33981 whole entry): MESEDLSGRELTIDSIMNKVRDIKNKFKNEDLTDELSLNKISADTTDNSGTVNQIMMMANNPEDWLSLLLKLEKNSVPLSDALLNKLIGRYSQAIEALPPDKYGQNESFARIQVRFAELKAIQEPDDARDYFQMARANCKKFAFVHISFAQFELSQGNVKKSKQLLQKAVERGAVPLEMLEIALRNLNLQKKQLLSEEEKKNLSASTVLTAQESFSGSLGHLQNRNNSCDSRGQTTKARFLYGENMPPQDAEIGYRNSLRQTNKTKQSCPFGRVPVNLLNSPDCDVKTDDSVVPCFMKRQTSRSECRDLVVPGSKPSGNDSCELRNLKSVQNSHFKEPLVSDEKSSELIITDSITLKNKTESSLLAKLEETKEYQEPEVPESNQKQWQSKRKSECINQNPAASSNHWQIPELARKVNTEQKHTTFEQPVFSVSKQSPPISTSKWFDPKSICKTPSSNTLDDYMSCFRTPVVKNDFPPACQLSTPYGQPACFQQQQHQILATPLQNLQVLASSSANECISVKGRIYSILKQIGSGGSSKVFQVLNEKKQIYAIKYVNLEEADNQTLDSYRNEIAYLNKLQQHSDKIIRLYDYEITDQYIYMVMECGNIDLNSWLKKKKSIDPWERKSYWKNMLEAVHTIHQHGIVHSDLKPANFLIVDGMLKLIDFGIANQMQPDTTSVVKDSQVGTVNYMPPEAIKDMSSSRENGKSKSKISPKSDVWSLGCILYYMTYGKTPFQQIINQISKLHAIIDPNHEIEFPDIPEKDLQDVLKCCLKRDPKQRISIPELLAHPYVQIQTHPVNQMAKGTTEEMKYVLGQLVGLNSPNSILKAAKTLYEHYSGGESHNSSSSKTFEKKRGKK

[21] = biological target: Tyrosine-protein kinase SYK (Homo sapiens) (UniProt P43405); assay: Inhibition of recombinant SYK (unknown origin) assessed as residual activity using [gamma-33P]ATP as substrate at 1 uM; in short: as §2
[22] = biological target: Ribosomal protein S6 kinase beta-1 (Homo sapiens) (UniProt P23443); assay: Inhibition of recombinant S6K1 (unknown origin) assessed as residual activity using [gamma-33P]ATP as substrate at 1 uM; in short: as §2
[23] = biological target: Ribosomal protein S6 kinase alpha-1 (Homo sapiens) (UniProt Q15418); assay: Inhibition of recombinant RSK1 (unknown origin) assessed as residual activity using [gamma-33P]ATP as substrate at 1 uM; in short: as §2
[24] = biological target: Dual specificity tyrosine-phosphorylation-regulated kinase 2 (Homo sapiens) (UniProt Q92630); assay: Inhibition of recombinant DYRK2 (unknown origin) assessed as residual activity using [gamma-33P]ATP as substrate at 1 uM; in short: as §3
[25] = biological target: Death-associated protein kinase 1 (Homo sapiens) (UniProt P53355); assay: Inhibition of recombinant DAPK1 (unknown origin) assessed as residual activity using [gamma-33P]ATP as substrate at 1 uM; in short: as §3
[26] = biological target: Serine/threonine-protein kinase BRSK2 (Homo sapiens) (UniProt Q8IWQ3); assay: Inhibition of recombinant BRSK2 (unknown origin) assessed as residual activity using [gamma-33P]ATP as substrate at 1 uM; in short: as §3
[27] = biological target: Serine/threonine-protein kinase PAK 5 (Homo sapiens) (UniProt Q9P286); assay: Inhibition of recombinant PAK5 (unknown origin) assessed as residual activity using [gamma-33P]ATP as substrate at 1 uM

| SMILES | Activity [1] | Activity [2] | Activity [3] | Activity [4] | Activity [5] | Activity [6] | Activity [7] | Activity [8] | Activity [9] | Activity [10] | Activity [11] | Activity [12] | Activity [13] | Activity [14] | Activity [15] | Activity [16] | Activity [17] | Activity [18] | Activity [19] | Activity [20] | further results |
| --- | --- | --- | --- | --- | --- | --- | --- | --- | --- | --- | --- | --- | --- | --- | --- | --- | --- | --- | --- | --- | --- |
| CC[C@@H](CO)Nc1nc(NC(=N)N)c2ncn(C(C)C)c2n1 | 71% | 17% | 66% | 16% | 7% | 57% | 43% | 122% | 37% | 29% | 39% | 16% | 11% | 24% | 29% | 28% | 6% | 2% | 11% | 32% | Activity [21]: 50%; Activity [22]: 36%; Activity [23]: 12%; Activity [24]: 16%; Activity [25]: 36%; Activity [26]: 67%; Activity [27]: 15% |
| CC[C@H](CO)Nc1nc(NC(=N)N)c2ncn(C(C)C)c2n1 | 85% | 26% | 64% | 16% | 8% | 73% | 35% | 119% | 37% | 38% | 31% | 16% | 21% | 38% | 27% | 37% | 6% | 2% | 13% | 40% | Activity [21]: 58%; Activity [22]: 49%; Activity [23]: 18%; Activity [24]: 27%; Activity [25]: 54%; Activity [26]: 77%; Activity [27]: 18% |
